Calls of active or inactive are those of the source. The rule behind the calls is not given here.
Tests used:
[1] = target: T1, Prostaglandin G/H synthase 2 (Mus musculus) (UniProt Q05769); experiment: Inhibitory potency at mouse COX2 assessed as molar ratio of drug to enzyme required to slow down the reaction twofold at 0.1 uM enzyme concentration
T1 sequence (whole entry): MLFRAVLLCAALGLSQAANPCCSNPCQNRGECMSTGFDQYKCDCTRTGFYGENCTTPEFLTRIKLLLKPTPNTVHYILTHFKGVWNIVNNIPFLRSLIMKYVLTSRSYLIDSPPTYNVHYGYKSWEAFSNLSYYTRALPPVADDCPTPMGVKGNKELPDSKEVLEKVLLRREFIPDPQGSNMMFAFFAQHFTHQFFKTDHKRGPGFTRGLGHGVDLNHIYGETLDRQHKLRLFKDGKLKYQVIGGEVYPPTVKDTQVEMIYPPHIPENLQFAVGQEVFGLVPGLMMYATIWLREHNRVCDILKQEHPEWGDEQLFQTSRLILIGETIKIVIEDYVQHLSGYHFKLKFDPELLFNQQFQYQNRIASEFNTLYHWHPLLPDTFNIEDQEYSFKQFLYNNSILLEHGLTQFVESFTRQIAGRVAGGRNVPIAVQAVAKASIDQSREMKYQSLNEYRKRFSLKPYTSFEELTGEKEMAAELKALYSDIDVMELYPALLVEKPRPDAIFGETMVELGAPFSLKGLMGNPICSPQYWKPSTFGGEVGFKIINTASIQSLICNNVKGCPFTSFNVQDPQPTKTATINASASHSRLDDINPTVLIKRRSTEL
Procedure, shortened: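 Mouse cyclooxygenase-2 at 100 nM final concentration. Potency is expressed as the inhibitor/enzyme molar ratio giving a two-fold decrease in the initial rate of catalysis (I/E2).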

[2] = test system: Trypanosoma cruzi; experiment: Antitrypanosomal activity against Trypanosoma cruzi trypomastigotes in cardiomyocytes; format: functional, organism-based
Procedure, shortened: (§1)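 Trypomastigotes (10^6) were pre-exposed for 30 min to inhibitor in DMSO (1–50 μM) or DMSO control. They then infected rat cardiomyocyte monolayers in triplicate at 10 parasites/cell for 2 h. Unbound parasites were removed and cells were grown in DMEM/10% FBS for 72 h. Parasites per 200 cells and % infection were counted on Giemsa-stained monolayers. Results are mean ± SD, with Student t test.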

[3] = target: Sterol 14-alpha demethylase (Trypanosoma cruzi (strain CL Brener)) (UniProt Q7Z1V1); experiment: Inhibitory potency at Trypanosoma cruzi CYP51 assessed as molar ratio of drug to enzyme required to slow down the reaction twofold at 1 uM enzyme concentration
Procedure, shortened: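 Reconstituted with T. brucei CPR and DLPC (TCCYP51:CPR:DLPC 1:2:50). Final mix: 1 μM TCCYP51, 50 μM [3H]-MDL in MOPS pH 7.4 with KCl, MgCl2, glycerol and an isocitrate/isocitrate dehydrogenase system. Inhibitors 1–100 μM, 5 min preincubation at 37°C, started with NADPH. Sterols by reverse-phase radio-HPLC. I/E2 is the inhibitor/enzyme molar ratio halving the initial rate.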

[4] = test system: Trypanosoma cruzi; experiment: Antitrypanosomal activity against Trypanosoma cruzi amastigotes in cardiomyocytes; format: functional; procedure, shortened: as §1
[5] = target: Sterol 14-alpha demethylase (Trypanosoma cruzi (strain CL Brener), UniProt Q7Z1V1); experiment: Binding affinity to Trypanosoma cruzi CYP51 expressed in Escherichia coli by spectral titration
[6] = test system: Trypanosoma cruzi; experiment: Antitrypanosomal activity against Trypanosoma cruzi epimastigotes assessed as blocking of cellular sterol composition at 50 uM after 24 hrs
[7] = test system: Trypanosoma cruzi; experiment: Antitrypanosomal activity against Trypanosoma cruzi trypomastigotes in cardiomyocytes at 10 uM after 72 hrs; format: functional, organism-based; procedure, shortened: as §1
[8] = test system: Trypanosoma cruzi; experiment: Antitrypanosomal activity against Trypanosoma cruzi trypomastigote in cardiomyocytes assessed as decrease in intracellular parasites at 20 uM after 72 hrs; format: functional, organism-based; procedure, shortened: as §1

Sequence of Sterol 14-alpha demethylase (Q7Z1V1 whole entry): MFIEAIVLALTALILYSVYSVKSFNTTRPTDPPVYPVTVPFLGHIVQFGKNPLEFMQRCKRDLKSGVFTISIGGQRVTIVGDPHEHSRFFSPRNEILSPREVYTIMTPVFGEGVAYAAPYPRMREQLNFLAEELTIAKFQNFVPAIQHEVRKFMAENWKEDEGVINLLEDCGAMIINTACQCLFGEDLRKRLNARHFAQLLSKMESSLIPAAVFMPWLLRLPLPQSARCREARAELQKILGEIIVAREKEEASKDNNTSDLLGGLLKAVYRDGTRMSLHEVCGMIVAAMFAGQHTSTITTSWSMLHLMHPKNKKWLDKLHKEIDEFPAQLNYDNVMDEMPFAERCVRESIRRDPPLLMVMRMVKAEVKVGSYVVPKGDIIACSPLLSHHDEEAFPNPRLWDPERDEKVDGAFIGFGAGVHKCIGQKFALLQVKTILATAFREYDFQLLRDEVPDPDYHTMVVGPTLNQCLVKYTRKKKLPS
Sequence of Sterol 14-alpha demethylase (Trypanosoma cruzi (strain CL Brener)) (Q7Z1V1 whole entry, looked up): as the sequence (Q7Z1V1 whole entry) above

Compound | Ratio [1] | Activity [2] | Ratio [3] | Activity [4] | Kd [5] [µM] | Activity [6] | EC50 ([4]; read-out: ED50 (the source's name)) [µM] | Activity [7] | Activity [8]
COc1ccc2c(c1)c(CC(=O)NCc1ccc(Cl)nc1)c(C)n2C(=O)c1ccc(Cl)cc1 | < 1 | Dose-dependent effect | 4.2 | Dose-dependent effect |  |  |  |  | 
COc1ccc2c(c1)c(CC(=O)NCc1ccccn1)c(C)n2C(=O)c1ccc(Cl)cc1 | > 10 | Dose-dependent effect | 13 | Dose-dependent effect | 7.6 |  |  |  | 
CC1CCC(C(=O)NC(Cc2c[nH]c3ccccc23)C(=O)Nc2ccncc2)CC1 (stereo unspecified) |  | Dose-dependent effect |  | Dose-dependent effect |  |  |  |  | 
CCC(C(=O)Nc1ccncc1)c1ccccc1 (stereo unspecified) |  |  | 10 |  | 0.44 |  |  |  | 
COc1ccc2c(c1)c(CC(=O)NCCc1cccnc1)c(C)n2C(=O)c1ccc(Cl)cc1 |  | Dose-dependent effect | 6.3 |  | 2.31 | Active | < 1 |  | 
COc1ccc2c(c1)c(CC(=O)Nc1ccccn1)c(C)n2C(=O)c1ccc(Cl)cc1 | 2.1 |  | 11 |  | 3.3 |  |  |  | 
COc1ccc2c(c1)c(CC(=O)Nc1ncccn1)c(C)n2C(=O)c1ccc(Cl)cc1 | 3.6 |  | 15 |  |  |  |  |  | 
COc1ccc2c(c1)c(CC(=O)Nc1cccnc1)c(C)n2C(=O)c1ccc(Cl)cc1 | 2.1 |  | 9.1 |  | 0.29 |  |  |  | 
COc1ccc2c(c1)c(CC(=O)NC(C)c1ccncc1)c(C)n2C(=O)c1ccc(Cl)cc1 (stereo unspecified) | 1.7 |  | 8.5 |  | 0.37 |  |  |  | 
COc1ccc2c(c1)c(CC(=O)NCc1ccncc1)c(C)n2C(=O)c1ccc(Cl)cc1 | 10 |  | 10 |  | 0.54 |  |  |  | 
COc1ccc2c(c1)c(CC(=O)NCCc1cccc(Cl)c1)c(C)n2C(=O)c1ccc(Cl)cc1 | < 1 |  | < 1 |  | 0.36 |  |  | Active | Active
COc1ccc2c(c1)c(CC(=O)NCc1ccc(C(F)(F)F)nc1)c(C)n2C(=O)c1ccc(Cl)cc1 | < 1 |  | 7.7 |  |  |  |  |  | 
O=C(Nc1ccncc1)C1c2ccccc2Oc2ccccc21 |  |  | 14 |  | 0.75 |  |  |  | 
COc1ccc2c(c1)c(CC(=O)NCC(C)c1ccccc1)c(C)n2C(=O)c1ccc(Cl)cc1 (stereo unspecified) | > 40 |  | < 1 |  | 0.15 |  |  | Active | Active
